Results as given in ChEMBL document CHEMBL1641520, “Design, synthesis, and biological evaluation of novel water-soluble N-mustards as potential anticancer agents” (Bioorg Med Chem, 2011).
Activity calls are given as the source filed them. The rule behind the calls is not given here.

How the values were obtained:
[1] = tested on: PC-3; experiment: Cytotoxicity against human PC3 cells after 72 hrs by alamar blue assay; assay type: functional, cell-based; conditions: PC-3, 72 h
Outline: (§1)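 H1299, PC3, CL1-0, CL1-5 and MCF-7 cells exposed to compound for 72 h. Alamar blue added, then 6 h at 37 °C; absorbance at 570 and 600 nm. IC50 from median-effect analysis of dose-effect data at six or seven concentrations.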

[2] = tested on: CCRF-CEM; experiment: Selectivity ratio of IC50 for taxol-resistant human CCRF-CEM cells to IC50 for human CCRF-CEM cells; assay type: functional
[3] = Cytotoxicity against human H1299 cells after 72 hrs by alamar blue assay; assay type: functional, cell-based; conditions: NCI-H1299, 72 h; outline: as §1
[4] = tested on: CCRF-CEM; experiment: Cytotoxicity against vinblastine-resistant human CCRF-CEM cells after 72 hrs by XTT assay; assay type: functional, cell-based
Outline: (§2)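 CCRF-CEM leukemia cells and their taxol- or vinblastine-resistant sublines given compound for 72 h. XTT read-out: after phenazine methosulfate–XTT, 6 h at 37 °C, absorbance at 450 and 630 nm. IC50 from median-effect analysis of dose-effect data at six or seven concentrations.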

[5] = tested on: CCRF-CEM; experiment: Cytotoxicity against taxol-resistant human CCRF-CEM cells after 72 hrs by XTT assay; assay type: functional, cell-based; outline: as §2
[6] = tested on: HCT-116; experiment: Cytotoxicity against human HCT116 cells after 72 hrs by SRB assay; assay type: functional, cell-based; conditions: HCT-116, 72 h
Outline: (§3)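 MX-1 breast and HCT-116 colon carcinoma cells exposed to compound for 72 h; growth measured by sulforhodamine B assay. IC50 from median-effect analysis of dose-effect data at six or seven concentrations.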

[7] = tested on: MCF7; experiment: Cytotoxicity against human MCF7 cells after 72 hrs by alamar blue assay; assay type: functional, cell-based; conditions: MCF7, 72 h; outline: as §1
[8] = Cytotoxicity against human CL1-5 cells after 72 hrs by alamar blue assay; assay type: functional, cell-based; conditions: CL1-5, 72 h; outline: as §1
[9] = tested on: Nucleic Acid; experiment: Binding affinity to Escherichia coli plasmid EGFP-N1 DNA at 1 to 10 uM after 22 hrs by alkaline agarose gel shift assay; assay type: nucleic-acid assay
Outline: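 Purified pEGFP-N1 plasmid DNA (1500 ng) incubated with compound (1–20 µM) in 3 mM NaCl/1 mM sodium phosphate pH 7.4/1 mM EDTA for 2 h at 37 °C. Linearized with BamHI, ethanol-precipitated, denatured in 0.5 N NaOH-10 mM EDTA. Run on 0.8% alkaline agarose gel at 4 °C, 18 V for 22 h. Ethidium bromide stain; cross-linked double-stranded DNA scored against single-stranded DNA.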

[10] = tested on: CCRF-CEM; experiment: Cytotoxicity against human CCRF-CEM cells after 72 hrs by XTT assay; assay type: functional, cell-based; outline: as §2
[11] = tested on: MX1; experiment: Cytotoxicity against human MX1 cells after 72 hrs by SRB assay; assay type: functional, cell-based; conditions: MX1, 72 h; outline: as §3
[12] = Cytotoxicity against human CL1-0 cells after 72 hrs by alamar blue assay; assay type: functional, cell-based; conditions: CL1-0, 72 h; outline: as §1
[13] = tested on: CCRF-CEM; experiment: Selectivity ratio of IC50 for vinblastine-resistant human CCRF-CEM cells to IC50 for human CCRF-CEM cells; assay type: functional
[14] = tested on: U-87MG ATCC; conditions: Homo sapiens, 80 mg/kg
[15] = Cell cycle arrest in human H1299 cells assessed as accumulation at sub-G1 phase at 10 uM after 24 hrs by propidium iodide staining-based flow cytometry; assay type: functional; conditions: NCI-H1299
Outline: (§4)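 H1299 non-small cell lung carcinoma cells exposed to compound for 24 h. Attached cells trypsinized, PBS-washed, fixed in ice-cold 70% ethanol for 30 min. Stained with 4 µg/ml propidium iodide in PBS with 1% Triton X-100 and 0.1 mg/ml RNase A. Analyzed by flow cytometry; phase percentages taken from DNA histograms.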

[16] = tested on: MX1; experiment: Anticancer activity against human MX1 cells xenografted in athymic mouse assessed as complete tumor remission at 30 mg/kg, iv Q2D for 5 days measured after 70 days of tumor implantation; assay type: functional, organism-based; parameters: dose 30 mg/kg
Outline: (§5)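 Athymic nu/nu nude mice (male, ≥6 weeks, 20–24 g) carrying human tumor xenografts; dosing iv via tail vein, Q2D, in vehicle of DMSO/Tween 80/saline (50:40:160 µL). Dose level is the maximal tolerated dose determined beforehand. Tumor volume by caliper (length × width × height or width). Body weight taken as total minus tumor weight (1 mm³ = 1 mg). n = 4–5 mice.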

[17] = tested on: PC-3; experiment: Anticancer activity against human PC3 cells xenografted in athymic mouse assessed as tumor suppression at 40 mg/kg, iv Q2D for 3 days; assay type: functional; conditions: PC-3, 72 h; outline: as §5
[18] = Cell cycle arrest in human H1299 cells assessed as accumulation at G1 phase at 10 uM after 24 hrs by propidium iodide staining-based flow cytometry; assay type: functional; conditions: NCI-H1299; outline: as §4
[19] = Cell cycle arrest in human H1299 cells assessed as accumulation at G2/M phase at 2.5 uM after 24 hrs by propidium iodide staining-based flow cytometry; assay type: functional; conditions: NCI-H1299; outline: as §4
[20] = Cell cycle arrest in human H1299 cells assessed as accumulation at S phase at 5 uM after 24 hrs by propidium iodide staining-based flow cytometry; assay type: functional; conditions: NCI-H1299; outline: as §4
[21] = Cell cycle arrest in human H1299 cells assessed as accumulation at G2/M phase at 10 uM after 24 hrs by propidium iodide staining-based flow cytometry; assay type: functional; conditions: NCI-H1299; outline: as §4
[22] = tested on: U-87MG ATCC; experiment: Anticancer activity against human U87MG cells xenografted in athymic mouse assessed as tumor suppression at 30 mg/kg, iv Q2D for 6 days; assay type: functional, organism-based; parameters: dose 30 mg/kg; outline: as §5
[23] = tested on: PC-3; experiment: Anticancer activity against human PC3 cells xenografted in athymic mouse assessed as tumor suppression at 30 mg/kg, iv Q2D for 4 days; assay type: functional; conditions: PC-3, 96 h; outline: as §5
[24] = Cell cycle arrest in human H1299 cells assessed as accumulation at sub-G1 phase at 2.5 uM after 24 hrs by propidium iodide staining-based flow cytometry; assay type: functional; conditions: NCI-H1299; outline: as §4
[25] = Mean residence time in Sprague-Dawley rat at 1 mg/kg, iv by LC-MS/MS analysis; assay type: ADME, organism-based; parameters: dose 1 mg/kg, route intravenous; conditions: in vivo
[26] = Steady state clearance in Sprague-Dawley rat at 1 mg/kg, iv up to 24 hrs by LC-MS/MS analysis; assay type: ADME, organism-based; parameters: dose 1 mg/kg, route intravenous; conditions: in vivo, read-out: CLss
[27] = Cell cycle arrest in human H1299 cells assessed as accumulation at S phase at 2.5 uM after 24 hrs by propidium iodide staining-based flow cytometry; assay type: functional; conditions: NCI-H1299; outline: as §4
[28] = Cell cycle arrest in human H1299 cells assessed as accumulation at sub-G1 phase at 5 uM after 24 hrs by propidium iodide staining-based flow cytometry; assay type: functional; conditions: NCI-H1299; outline: as §4
[29] = Cell cycle arrest in human H1299 cells assessed as accumulation at S phase at 10 uM after 24 hrs by propidium iodide staining-based flow cytometry; assay type: functional; conditions: NCI-H1299; outline: as §4
[30] = Cell cycle arrest in human H1299 cells assessed as accumulation at G1 phase at 2.5 uM after 24 hrs by propidium iodide staining-based flow cytometry; assay type: functional; conditions: NCI-H1299; outline: as §4
[31] = tested on: HCT-116; experiment: Anticancer activity against human HCT116 cells xenografted in athymic mouse assessed as tumor suppression at 30 mg/kg, iv Q2D for 5 days; assay type: functional; conditions: HCT-116, 120 h; outline: as §5
[32] = Cell cycle arrest in human H1299 cells assessed as accumulation at G1 phase at 5 uM after 24 hrs by propidium iodide staining-based flow cytometry; assay type: functional; conditions: NCI-H1299; outline: as §4
[33] = Cell cycle arrest in human H1299 cells assessed as accumulation at G2/M phase at 5 uM after 24 hrs by propidium iodide staining-based flow cytometry; assay type: functional; conditions: NCI-H1299; outline: as §4

| Structure (SMILES) | IC50 [1] [nM] | Ratio IC50 [2] | IC50 [3] [nM] | IC50 [4] [nM] | IC50 [5] [nM] | IC50 [6] [nM] | IC50 [7] [nM] | IC50 [8] [nM] | Activity [9] | IC50 [10] [nM] | IC50 [11] [nM] | IC50 [12] [nM] | Ratio IC50 [13] | further results |
| --- | --- | --- | --- | --- | --- | --- | --- | --- | --- | --- | --- | --- | --- | --- |
| CN(C)CCCOc1ccc(NC(=O)Nc2ccc(N(CCCl)CCCl)cc2)cc1.Cl | 940 | 11.8 | 9790 | 1260 | 1360 | 290 | 1320 | 5110 | Active | 120 | 260 | 7090 | 10.9 |  |
| O=P1(N(CCCl)CCCl)NCCCO1 (stereo unspecified) |  |  |  |  |  |  |  |  |  |  |  |  |  | inhibition [14]: Active |
| Cl.O=C(Nc1ccc(OCCN2CCCCC2)cc1)Nc1ccc(N(CCCl)CCCl)cc1 | 930 | 4.02 | 1840 | 720 | 500 | 270 | 1240 | 4750 | Active | 120 | 150 | 2870 | 7.47 |  |
| CN(C)CCNC(=O)c1cccc(NC(=O)Nc2ccc(N(CCCl)CCCl)cc2)c1.Cl | 1880 | 9.4 | 10400 | 800 | 1220 | 690 | 630 | 6080 | Active | 130 | 570 | 14600 | 6.2 | Activity [15]: 26%; inhibition [16]: Active; inhibition in vivo at 40 mg/kg [17]: > 99%; Activity [18]: 6.5%; Activity [19]: 55.9%; Activity [20]: 8.8%; Activity [21]: 62.3%; inhibition [22]: Active; inhibition in vivo at 30 mg/kg [23]: > 99%; Activity [24]: 20%; MRT [25]: 6.6 min; clearance [26]: 18 mL/min/kg; Activity [27]: 1.8%; Activity [28]: 19.7%; Activity [29]: 5.2%; Activity [30]: 2.3%; inhibition in vivo at 30 mg/kg [31]: > 95%; Activity [32]: 10.7%; Activity [33]: 60.8% |
| Cl.O=C(Nc1ccc(C(=O)N2CCC(N3CCCCC3)CC2)cc1)Nc1ccc(N(CCCl)CCCl)cc1 | 1910 | 91.4 | 9630 | 32200 | 20500 | 640 | 1540 | 8510 |  | 220 | 3640 | 15800 | 143.7 |  |
| Cl.O=C(Nc1ccc(N(CCCl)CCCl)cc1)Nc1cccc(C(=O)NCCN2CCCCC2)c1 | 1700 | 17 | 6220 | 10500 | 4620 | 310 | 1180 | 4640 | Active | 270 | 730 | 8670 | 43.7 |  |
| CN(C)CCCNC(=O)c1ccc(NC(=O)Nc2ccc(N(CCCl)CCCl)cc2)cc1.Cl | 5250 | 77.5 | 12700 | 32800 | 20400 | 4540 | 5170 | 9790 |  | 260 | 1110 | 16200 | 124.8 |  |
